Series [1] in a line: folding enthalpy; higher = less favourable; fluorescence melt of hairpins on a sequencing array, two-state fit. The following applies: sodium 0.088 M. In short, it runs like this:
(§1)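 Folding enthalpy and melting temperature were estimated with bootstrapped two-state fits and combined across four replicates by inverse-variance weighting, with fitted temperatures raised by 9.35 °C to match UV melts. The data were Cy3 fluorescence of library hairpins, with annealed Cy3 and quencher oligos, on a sequenced MiSeq flow cell in 50 mM Na-HEPES pH 8.0, 25 mM NaCl, imaged in 2.5 °C steps up to 60 °C and normalised to pre-quench Cy3 and control constructs.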

A short description of series [2]: melting temperature; fluorescence melt of hairpins on a sequencing array, two-state fit, raised by 9.35 °C to match UV melts. The following applies: sodium 0.088 M. The essentials:
as §1

Among the data in the array DNA melting data of Ke et al. (doi:10.1101/2024.01.08.574731) are folding enthalpy and Tm values, retold here.

With GCACTGCGAAAGCATGGC ((..(((....)))..)), the folding enthalpy in series [1] is -73 kJ/mol. The Tm in series [2] worked out at 44.8 °C.
As for GCACTGCGAAAGCCTTGC (((..((....))..))), in series [1], the folding enthalpy was -91.6 kJ/mol. In addition, the Tm in series [2] is 36.6 °C.
Taken in the same sequence, the figures for GCACTGCGAAAGCTGAGC ((.(.((....)).).)) were -85.6 kJ/mol and 49.2 °C.
On to GCACTGCGAAAGCTGCGC ((.(.((....)).).)), for which, in series [1], the folding enthalpy is -94.2 kJ/mol. For the same sequence, the Tm in series [2] amounted to 57.1 °C.
Regarding GCACTGGAAACAGTGC ((((((....)))))), the folding enthalpy in series [1] was -160 kJ/mol. Moreover, the Tm in series [2] was 65.2 °C.
Take GCACTGGCGAAAGCCTGC (((..(((....)))))): the folding enthalpy in series [1] was -50.8 kJ/mol. Besides, the Tm in series [2] was determined as 44.3 °C.
Take GCACTTACGAAAGTATGC (((..(((....)))))): in series [1], the folding enthalpy was -75.9 kJ/mol. The Tm in series [2] was 30.3 °C.
In the case of GCACTTCGAAAGAATGC (((.(((....)))))), the folding enthalpy in series [1] is -130 kJ/mol. In addition, the Tm in series [2] came to 41.5 °C.
For GCACTTGCGAAAGCATGC (((..(((....)))))), the folding enthalpy in series [1] was -45.1 kJ/mol. Moreover, the Tm in series [2] was determined as 38.6 °C.
Taken in the same sequence, the figures for GCACTTGGAAACGAGTGC (((((.(....).))))) were -230 kJ/mol and 54.1 °C.
As to GCAGAACGAAAGTTTTGC (((.(((....))).))), in series [1], the folding enthalpy was -171 kJ/mol. For the same sequence, the Tm in series [2] was 52.1 °C.
As to GCAGAAGGAAACTTTTGC (((.(((....))).))), the folding enthalpy in series [1] is -130 kJ/mol. The Tm in series [2] is 37 °C.
With GCAGAATCGAAAGATTGC (((..(((....)))))), in series [1], the folding enthalpy was -88.1 kJ/mol. In addition, the Tm in series [2] is 34.6 °C.
For GCAGACACGAAAGTGTGC (((..(((....)))))), the folding enthalpy in series [1] was -64.2 kJ/mol. For the same sequence, in series [2], the Tm was found to be 46.8 °C.
Take GCAGACGAAAGTCACTGC ((((((....)))..))): the folding enthalpy in series [1] was -78 kJ/mol. Also, the Tm in series [2] was 39.5 °C.
In the same order, the values of GCAGACGAAAGTCCTTGC ((((((....)))..))) are -51.5 kJ/mol and 32.5 °C.
In the same order, the values of GCAGACGAAAGTCTTTGC ((((((....)))..))) are -60.3 kJ/mol and 37.1 °C.
With GCAGACGGAAACACCTGC ((((..(....)..)))), the folding enthalpy in series [1] is -75.7 kJ/mol. In addition, the Tm in series [2] was 28.6 °C.
For the sequence GCAGAGAAATCTGC (((((....))))), the folding enthalpy in series [1] is -96.7 kJ/mol. Also, in series [2], the Tm came out at 50.6 °C.
In the same order, the values of GCAGAGCGAAAGCACCGC ((.(.((....)).).)) are -59.6 kJ/mol and 45.4 °C.
Taken in the same sequence, the figures for GCAGAGCGAAAGCACGGC ((.(.((....)).).)) were -87.4 kJ/mol and 55.1 °C.
In the case of GCAGAGCGAAAGCATTGC (((..((....))..))), the folding enthalpy in series [1] is -72.4 kJ/mol. The Tm in series [2] is 49.9 °C.
Taken in the same sequence, the figures for GCAGAGCGAAAGCCGTGC (((..((....))..))) were -68.5 kJ/mol and 42.1 °C.
Taken in the same sequence, the figures for GCAGAGCGAAAGCGTTGC (((..((....))..))) were -81.4 kJ/mol and 62 °C.
As for GCAGAGCGAAAGCTAGGC ((..(((....)))..)), in series [1], the folding enthalpy was -68.8 kJ/mol. Further, in series [2], the Tm was found to be 50.7 °C.
Taken in the same sequence, the figures for GCAGAGTCGAAAGACTGC (((..(((....)))))) were -69.9 kJ/mol and 48.7 °C.
In the same order, the values of GCAGATACGAAAGTATGC (((..(((....)))))) are -93.3 kJ/mol and 36.5 °C.
In the same order, the values of GCAGATCGAAAGATATGC (((.(((....))).))) are -154 kJ/mol and 54.7 °C.
As for GCAGATGAAAATCTGC ((((((....)))))), the folding enthalpy in series [1] is -163 kJ/mol. In addition, in series [2], the Tm is 59.9 °C.
GCAGATGGAAACATCTAC (.(((((....))))).): the folding enthalpy in series [1] is -79.7 kJ/mol. The Tm in series [2] turned out to be 34.7 °C.
As to GCAGATGGAAACATCTGC (((((((....))))))), the folding enthalpy in series [1] was -157 kJ/mol. In addition, in series [2], the Tm came out at 67.1 °C.
For GCAGATGGAAACGTCTGC (((((.(....).))))), the folding enthalpy in series [1] was -189 kJ/mol. Also, the Tm in series [2] amounted to 53.2 °C.
For GCAGCAACGAAAGTTTGC (((..(((....)))))), the folding enthalpy in series [1] was -71.5 kJ/mol. Besides, in series [2], the Tm worked out at 35.8 °C.
Consider GCAGCACGAAAGTGATGC (((.(((....))).))), for which, in series [1], the folding enthalpy is -151 kJ/mol. Moreover, the Tm in series [2] worked out at 69 °C.
Turning to GCAGCAGGAAACTGCCGC ((.((((....)))).)), in series [1], the folding enthalpy was -116 kJ/mol. Further, the Tm in series [2] was 50.5 °C.
With GCAGCAGGAAACTGCTAC (.(((((....))))).), in series [1], the folding enthalpy was -56.1 kJ/mol. In series [2], the Tm is 44.7 °C.
Taken in the same sequence, the figures for GCAGCAGGAAACTGTTGC (((.(((....))).))) were -219 kJ/mol and 52.1 °C.
Take GCAGCCGAAAGGCCTGC ((((((....))).))): the folding enthalpy in series [1] was -107 kJ/mol. In addition, the Tm in series [2] is 61.3 °C.
Taken in the same sequence, the figures for GCAGCCGAAAGGCCTTGC ((((((....)))..))) were -44.2 kJ/mol and 35.7 °C.
GCAGCCGAAAGGCTTGC ((((((....))).))): the folding enthalpy in series [1] was -64.1 kJ/mol. Also, the Tm in series [2] was found to be 62 °C.
Consider GCAGCCGAAAGGCTTTGC ((((((....)))..))), for which, in series [1], the folding enthalpy was -42.7 kJ/mol. In series [2], the Tm came to 42.2 °C.
In the same order, the values of GCAGCCGGAAACGACCGC ((.(.((....)).).)) are -87.6 kJ/mol and 31.2 °C.
Taken in the same sequence, the figures for GCAGCCGGAAACGGCCGC ((.((((....)))).)) were -71.8 kJ/mol and 58.9 °C.
In the same order, the values of GCAGCGCCGAAAGGCTGC (((..(((....)))))) are -61.3 kJ/mol and 53.9 °C.
On to GCAGCGCGAAAGCGTAGC ((..(((....)))..)), for which, in series [1], the folding enthalpy is -66.5 kJ/mol. For the same sequence, in series [2], the Tm is 56.4 °C.
In the same order, the values of GCAGCGCGAAAGCTATGC (((..((....))..))) are -70.1 kJ/mol and 45.2 °C.
In the same order, the values of GCAGCGGGAAACCACCGC ((.(.((....)).).)) are -59.3 kJ/mol and 39.8 °C.
Taken in the same sequence, the figures for GCAGCTCGAAAGAGGTGC (((.(((....))).))) were -123 kJ/mol and 67.5 °C.
Take GCAGCTGGAAACAGTTGC (((.(((....))).))): the folding enthalpy in series [1] was -216 kJ/mol. In series [2], the Tm was 53.1 °C.
Take GCAGGACGAAAGTCATGC (((.(((....))).))): the folding enthalpy in series [1] was -159 kJ/mol. Further, the Tm in series [2] amounted to 66.3 °C.
Taken in the same sequence, the figures for GCAGGAGGAAACCCCTGC (((((.(....).))))) were -173 kJ/mol and 50.9 °C.
Taken in the same sequence, the figures for GCAGGAGGAAACTCCCAC (..((((....))))..) were -70.3 kJ/mol and 25.8 °C.
Taken in the same sequence, the figures for GCAGGCCCGAAAGGGTGC (((..(((....)))))) were -54.8 kJ/mol and 41.9 °C.
As for GCAGGCGAAAGCCAGTGC ((((((....)))..))), the folding enthalpy in series [1] is -79 kJ/mol. Further, the Tm in series [2] came out at 49.5 °C.
In the same order, the values of GCAGGCGAAAGCCATTGC ((((((....)))..))) are -55.2 kJ/mol and 42.7 °C.
Take GCAGGCGAAAGCCCTTGC ((((((....)))..))): the folding enthalpy in series [1] is -50 kJ/mol. In addition, in series [2], the Tm stood at 38.9 °C.
Turning to GCAGGCGCGAAAGCGTGC (((..(((....)))))), the folding enthalpy in series [1] was -55.9 kJ/mol. Further, the Tm in series [2] was 49.4 °C.
In the same order, the values of GCAGGCGGAAACACCCGC ((.((.(....).)).)) are -52.8 kJ/mol and 36.1 °C.
Taken in the same sequence, the figures for GCAGGCGGAAACGTCTGC ((((.((....)).)))) were -148 kJ/mol and 63.1 °C.
In the same order, the values of GCAGGGCGAAAGCAATGC (((..((....))..))) are -101 kJ/mol and 59.9 °C.
Take GCAGGGCGAAAGCCACGC ((..(((....)))..)): the folding enthalpy in series [1] is -63.4 kJ/mol. Besides, the Tm in series [2] amounted to 52.2 °C.
Take GCAGGGCGAAAGCCGAGC ((..(((....)))..)): in series [1], the folding enthalpy is -62.4 kJ/mol. In series [2], the Tm came out at 50.1 °C.
In the case of GCAGGGCGAAAGCCTAGC ((..(((....)))..)), in series [1], the folding enthalpy is -79 kJ/mol. The Tm in series [2] was determined as 55.2 °C.
As for GCAGGGCGAAAGCGCCGC ((.(.((....)).).)), the folding enthalpy in series [1] is -65.7 kJ/mol. In addition, the Tm in series [2] is 52.6 °C.
Taken in the same sequence, the figures for GCAGGGCGAAAGCTCAGC ((.(.((....)).).)) were -76.9 kJ/mol and 48.3 °C.
With GCAGGGCGAAAGCTCGGC ((.(.((....)).).)), the folding enthalpy in series [1] is -86.1 kJ/mol. In addition, the Tm in series [2] stood at 59.2 °C.
Taken in the same sequence, the figures for GCAGGGGAAACCCTGC ((((((....)))))) were -146 kJ/mol and 68.1 °C.
In the same order, the values of GCAGGGGGAAACCCCCAC (..((((....))))..) are -40 kJ/mol and 33.1 °C.
Taken in the same sequence, the figures for GCAGGGGGAAACCCTTGC (((.(((....))).))) were -129 kJ/mol and 52.2 °C.
Regarding GCAGGGGGAAACCTCTGC ((((.((....)).)))), the folding enthalpy in series [1] is -163 kJ/mol. Moreover, the Tm in series [2] was 55 °C.
Taken in the same sequence, the figures for GCAGGTGGAAACACCCGC ((.((((....)))).)) were -97.8 kJ/mol and 50 °C.
Turning to GCAGGTGGAAACACTTGC (((.(((....))).))), the folding enthalpy in series [1] is -147 kJ/mol. In addition, in series [2], the Tm worked out at 51.5 °C.
Taken in the same sequence, the figures for GCAGGTGGAAACGCCTGC (((((.(....).))))) were -195 kJ/mol and 61.8 °C.
